The full list was thinned out, with hits kept by preference.
S100A4 MyoIIA: S100A4-myosin IIA interaction inhibition | inhibition, % at 10.7 µM | AID 652163 | S100A4/TAMRA-MyoIIA peptide fluorescence polarization | hit rate 0.14% among 360,000 | P26447;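 active means mean inhibition of at least 70% across replicates, with every replicate also reaching that level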
Target sequence (P26447 whole entry, looked up): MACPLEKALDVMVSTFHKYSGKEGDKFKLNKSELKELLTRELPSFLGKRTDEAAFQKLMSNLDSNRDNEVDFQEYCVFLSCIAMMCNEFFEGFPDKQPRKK
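Test system: S100A4 monomer protein; Medium: HEPES pH 7.2 with CaCl2, KCl, NaCl, DTT, Triton; Probe or stimulus: TAMRA-labelled myosin IIA heavy-chain peptide probe, 5 nM; Doses: one dose per compound; Times: polarization read 5 min after assay mix addition, stable 5–60 min; Benchmarks: neutral control DMSO, positive control TFP.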
FGF22 binding-1: binders of recombinant human FGF22 by thermal shift; activity (Tm shift, normalised), % at 9.99 µM; SYPRO orange fluorescence; percent of sucrose octasulfate shift, DMSO zero; hit rate 1.5% among 340,000;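 active means mean Tm shift, scaled 0 neutral to 100 positive control, at about 1.3% or above, every replicate too, limit read from the data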
ERp5 block: ERp5 (human) disulfide isomerase inhibition | ERp5 insulin aggregation, absorbance 650 nm, 90 min | hit rate 0.05% among 350,000 | Q15084 | AID 651711 | inhibition, % at 9.99 µM;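 active means mean replicate inhibition above about 25%, with every replicate also reaching it, limit read from the data, passing the limit was not always enough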
PDI inh: inhibitors of human protein disulfide isomerase; hit rate 0.052% among 350,000; PDI insulin aggregation turbidity, A650, 90 min; AID 588391; inhibition, % at 10 µM; P07237;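 active means mean inhibition across replicates of 30% or more, whatever share of single replicates reach that level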
Target sequence (P07237 whole entry, looked up): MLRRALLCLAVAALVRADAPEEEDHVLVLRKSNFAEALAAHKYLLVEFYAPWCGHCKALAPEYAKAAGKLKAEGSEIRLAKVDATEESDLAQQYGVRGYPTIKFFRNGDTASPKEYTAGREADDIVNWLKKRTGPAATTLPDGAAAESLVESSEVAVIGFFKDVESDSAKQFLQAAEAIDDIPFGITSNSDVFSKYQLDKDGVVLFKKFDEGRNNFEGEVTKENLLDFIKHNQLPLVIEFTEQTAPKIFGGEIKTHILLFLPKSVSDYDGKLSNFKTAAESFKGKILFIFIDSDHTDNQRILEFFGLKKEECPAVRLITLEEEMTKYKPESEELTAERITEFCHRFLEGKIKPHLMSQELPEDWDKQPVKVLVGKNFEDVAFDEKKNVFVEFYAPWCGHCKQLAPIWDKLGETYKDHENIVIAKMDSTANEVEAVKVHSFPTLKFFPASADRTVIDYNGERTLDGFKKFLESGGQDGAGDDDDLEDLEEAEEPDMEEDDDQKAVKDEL
ERAP1 inh: inhibitors of human ERAP1 aminopeptidase; Q9NZ08; recombinant ERAP1, Leu-AMC fluorescence, 60 min; inhibition, % at 10.7 µM; hit rate 0.15% among 340,000;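 active means mean replicate inhibition of at least 30%, or all replicates individually reaching that 30% level; inactive means mean below 30% and not every replicate reaching it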
FGF22 binding-2: binders of human FGF22 by thermal shift. hit rate 2% among 1,000. shares compounds with FGF22 binding-1. recombinant FGF22 thermal shift, SYPRO orange fluorescence. thermal shift activity, °C (ΔTm) at 38 µM;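 active means fitted rise in melting shift crosses a set limit at or below the top valid dose tested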
SYPRO no-protein: counter-screen for FGF22 binders: compound-only thermal shift, no protein | shares compounds with FGF22 binding-1 | compound-only SYPRO orange thermal shift counter-screen | AC50, µM (titrated, usually from 38 µM) | hit rate 2% among 1,000;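 active means rising signal whose fitted curve reaches the 0.54 level within the top valid dose, showing a melting point, actives reach about 13 µM in these data; inactive means the rest, including activity in the opposite direction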; further: value is where the raw curve crosses a fixed level and not half-maximal
Large screens that a line does not name were inactive (follow-up assays come after a bar, where shown); ! = a repeat was not active.

COc1ccc(Br)cc1S(=O)(=O)Nc1ncccc1C	FGF22 binding-1 1.5 | FGF22 binding-2 inactive | SYPRO no-protein inactive
CCN1C(=O)C(CC(=O)Nc2ccc(OC)cc2)N(CCc2ccc(OC)cc2)C1=S (configuration not stated)	FGF22 binding-1 1.6 | FGF22 binding-2 inactive | SYPRO no-protein inactive
O=C(NC1CCCCC1)N1CC(=O)N2[C@H](CO)[C@H](c3ccc(-c4cccc(F)c4)cc3)[C@H]2C1	FGF22 binding-1 1.4 (no result: PDI inh) | FGF22 binding-2 inactive | SYPRO no-protein inactive
CC(C)C#Cc1ccc([C@H]2[C@@H](CO)N3C(=O)CN(C(=O)C4CCCCC4)C[C@@H]23)cc1	FGF22 binding-1 1.9 (no result: PDI inh) | FGF22 binding-2 inactive | SYPRO no-protein inactive
COc1ccc(S(=O)(=O)N(C)C[C@@H]2OCCCC[C@H](C)Oc3ccc(NC(=O)Nc4cccc5ccccc45)cc3C(=O)N([C@H](C)CO)C[C@@H]2C)cc1	none (no result: PDI inh)
O=C(CCSCCc1ccccn1)Nc1ccc(Cc2ccncc2)cc1	none
O=C(O)c1[nH]c2ccc(Br)cc2c1CCN1C(=O)c2cccc([N+](=O)[O-])c2C1=O	FGF22 binding-1 3.0 (no result: ERAP1 inh) | SYPRO no-protein inactive
O=C(NCCCn1ccnc1)c1cnn2c1NC(c1ccccc1)CC2C(F)(F)F (configuration not stated)	none (no result: S100A4 MyoIIA, FGF22 binding-1, ERp5 block, ERAP1 inh)
CCCCCCCCCCOC(=O)Cn1c(COc2ccc(OC)cc2)[n+](C)c2ccccc21	none (no result: S100A4 MyoIIA, FGF22 binding-1, ERp5 block, ERAP1 inh)
C/C=C(\C)C(=O)NCCN1C2=NC[C@@H](Cc3ccccc3)N2C[C@H]1Cc1ccc(O)cc1	none
CO[C@@H](CN(C)S(=O)(=O)c1ccc(Cl)cc1)[C@@H](C)CN([C@H](C)CO)S(=O)(=O)c1cccc(Cl)c1	FGF22 binding-1 1.4 (no result: PDI inh) | FGF22 binding-2 inactive | SYPRO no-protein inactive
O=C(C[n+]1ccc(C(=O)NCc2ccccc2)cc1)c1ccc(OC(F)F)cc1	none
COc1ccccc1-c1noc(CCCC(=O)Nc2ccc(C(N)=O)cc2)n1	none (no result: ERAP1 inh)
CC(=O)c1cccc(NC(=O)c2cccc3c(-c4cnn(C)c4)coc23)c1	none
COc1ccc(Cc2nnc(-c3ccccc3)o2)cc1	FGF22 binding-1 17 (no result: ERAP1 inh) | FGF22 binding-2 inactive | SYPRO no-protein inactive
Cc1nn(-c2ccccc2)c(Cl)c1/C=N/NC(=O)c1cccnc1	FGF22 binding-1 16.6 | FGF22 binding-2 inactive | SYPRO no-protein inactive
CO[C@@H](CN(C)S(=O)(=O)c1cccc(Cl)c1)[C@@H](C)CN([C@@H](C)CO)S(=O)(=O)c1cccc(Cl)c1	FGF22 binding-1 1.5 (no result: PDI inh) | FGF22 binding-2 inactive | SYPRO no-protein inactive
CC(C)(C)NC(=O)COC(=O)c1ccc(NC(=O)CC#N)cc1	none
Cn1cccc1/C=N/NC(=O)Cc1cccc2ccccc12	FGF22 binding-1 2.1 | FGF22 binding-2 inactive | SYPRO no-protein inactive
O=C(c1ccc(S(=O)(=O)N2CCOCC2)cc1)N1CCN(c2ccccn2)CC1	none
O=C(NCC[C@@H]1CC[C@@H](NC(=O)Nc2cc(F)ccc2F)[C@@H](CO)O1)Nc1ccc(F)cc1	FGF22 binding-1 1.3 (no result: PDI inh) | FGF22 binding-2 inactive | SYPRO no-protein inactive
COc1ccccc1C(=O)N1C[C@H]2[C@@H](c3ccccc31)[C@H](CO)N2C(=O)C1CCCCC1	FGF22 binding-1 1.7 (no result: PDI inh) | FGF22 binding-2 inactive | SYPRO no-protein inactive
O=C(OCC(=O)c1c[nH]c2ccccc12)c1cc(Br)ccc1O	FGF22 binding-1 43.3
O=C(C[C@@H]1CC[C@H]2[C@@H](COC[C@@H](O)CN2C(=O)c2ccc(F)cc2)O1)NCc1cccc(F)c1	FGF22 binding-1 1.5 (no result: PDI inh) | FGF22 binding-2 inactive | SYPRO no-protein inactive
O=C(COc1ccccc1)N/N=C/c1ccc([N+](=O)[O-])o1	none
COC(=O)c1cccc(N(C(=O)c2ccco2)C(C(=O)NC2CCCC2)c2ccc(N3CCOCC3)cc2)c1 (configuration not stated)	none
NS(=O)(=O)c1ccc2c(c1)C(=NO)c1cc(S(N)(=O)=O)ccc1-2	FGF22 binding-1 28.1 | FGF22 binding-2 inactive | SYPRO no-protein inactive
COc1ccc(N2CCN(CCOc3ccc4c(C)cc(=O)oc4c3)CC2)cc1	FGF22 binding-1 2.2 | SYPRO no-protein inactive
C[C@H](CO)N1C[C@H](C)[C@H](CN(C)C(=O)c2cc(-c3ccccc3)on2)OCc2cnnn2CCCC1=O	FGF22 binding-1 29.8! | FGF22 binding-2 inactive | SYPRO no-protein inactive
CCc1c(O)nc(SCC(N)=O)n(-c2ccccc2F)c1=O	none (no result: S100A4 MyoIIA, FGF22 binding-1, ERp5 block, ERAP1 inh)
Cc1cc(-c2nnc3sc(C4CCCCC4)nn23)n[nH]1	none (no result: S100A4 MyoIIA, FGF22 binding-1, ERp5 block, ERAP1 inh)
O=C(Nc1ccccc1)OCCNC(=O)c1ccccc1	none (no result: S100A4 MyoIIA, FGF22 binding-1, ERp5 block, ERAP1 inh)
CCN(CC(=O)Nc1cccc(F)c1)CC(=O)Nc1ccc2c(c1)OCCO2	none
COc1cccc(S(=O)(=O)Nc2ccc3c(c2)C(=O)N(C)C[C@H](OC)[C@@H](C)CN(Cc2ccccc2F)[C@H](C)CO3)c1	none (no result: PDI inh)
CCC(C)Cn1c(S(=O)(=O)O)nc2ccccc21 (configuration not stated)	none (no result: S100A4 MyoIIA, FGF22 binding-1, ERp5 block, ERAP1 inh)
COCC(=O)N1C[C@@H]2[C@H](c3ccccc31)[C@H](CO)N2C(=O)c1ccccc1F	FGF22 binding-1 1.7 (no result: PDI inh) | FGF22 binding-2 inactive | SYPRO no-protein inactive
CCc1nnc(NC(=O)c2ccc(F)c(S(=O)(=O)N3CCCCC3)c2)s1	none
CCCCc1n[nH]c(=S)n1Cc1ccc(Cl)cc1	none
CCCc1cc(C(=O)Nc2cc(C)on2)no1	none (no result: PDI inh)
Cc1cc(S(=O)(=O)NCc2ccco2)c(C)s1	none (no result: S100A4 MyoIIA, FGF22 binding-1, ERp5 block, ERAP1 inh)
CC1CCCC(NC(=O)COC(=O)c2ccccc2[N+](=O)[O-])C1C (configuration not stated)	FGF22 binding-1 44
COC(=O)C1=C(C)N(Cc2ccc(C(F)(F)F)cc2)C(=NCC2CC2)NC1c1ccccc1C(F)(F)F (configuration not stated)	none (no result: PDI inh)
COC(=O)C[C@@H]1CC[C@H]2[C@@H](COc3ccc(NC(=O)NC(C)C)cc3C(=O)N2C)O1	FGF22 binding-1 1.3 (no result: PDI inh) | FGF22 binding-2 inactive | SYPRO no-protein inactive
NNC(=O)CN1C(=O)C2(OCCO2)c2ccccc21	FGF22 binding-1 30 | FGF22 binding-2 inactive | SYPRO no-protein inactive
C[C@H](CO)N1C[C@H](C)[C@@H](CN(C)C(=O)OCc2ccccc2)OCc2cn(nn2)CCCC1=O	FGF22 binding-1 17.3! | FGF22 binding-2 inactive | SYPRO no-protein inactive
